Experimental data as given in ChEMBL document CHEMBL1155941, “Solid-phase synthesis and biological evaluation of a parallel library of 2,3-dihydro-1,5-benzothiazepines” (Bioorg Med Chem, 2008).
pIC50: −log10 of the molar value.

Columns and labels:
[1] = test system: Agrobacterium tumefaciens; test: Inhibition of Agrobacterium tumefaciens-induced tumor growth in potato tuber disk after 21 days; assay type: functional, organism-based
How it was run: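 Potato disk bioassay: red-skinned potatoes surface-sterilized in 0.1% HgCl₂. Disks were inoculated with a 48-h culture of A. tumefaciens AT-10 containing test sample at 10, 100 or 1000 ppm. Tumors were counted under a dissecting microscope, with tests run in replicate. Percent inhibition came from the average tumor count per sample versus control; IC₅₀ was calculated by a literature procedure.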

[2] = target: Acetylcholinesterase (Homo sapiens, UniProt P22303); test: Inhibition of AchE
Acetylcholinesterase, sequence (P22303 whole entry): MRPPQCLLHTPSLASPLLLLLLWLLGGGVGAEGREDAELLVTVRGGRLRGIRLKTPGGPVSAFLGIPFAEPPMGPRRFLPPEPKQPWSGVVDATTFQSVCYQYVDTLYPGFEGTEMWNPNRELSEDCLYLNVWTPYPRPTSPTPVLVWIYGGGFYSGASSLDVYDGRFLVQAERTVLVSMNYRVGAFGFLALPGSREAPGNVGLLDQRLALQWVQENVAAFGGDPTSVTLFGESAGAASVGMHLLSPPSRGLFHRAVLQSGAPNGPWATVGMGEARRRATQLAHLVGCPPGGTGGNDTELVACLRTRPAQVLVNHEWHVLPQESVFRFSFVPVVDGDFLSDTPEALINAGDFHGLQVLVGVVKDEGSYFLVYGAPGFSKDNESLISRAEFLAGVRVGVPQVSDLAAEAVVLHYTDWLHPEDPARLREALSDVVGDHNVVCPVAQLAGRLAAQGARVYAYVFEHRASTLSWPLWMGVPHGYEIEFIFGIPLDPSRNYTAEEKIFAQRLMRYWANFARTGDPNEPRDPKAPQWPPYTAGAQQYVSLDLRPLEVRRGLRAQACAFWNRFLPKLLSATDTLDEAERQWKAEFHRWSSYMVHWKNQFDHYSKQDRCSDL

[3] = target: Cholinesterase (Homo sapiens, UniProt P06276); test: Inhibition of BchE
Cholinesterase, sequence (P06276 whole entry): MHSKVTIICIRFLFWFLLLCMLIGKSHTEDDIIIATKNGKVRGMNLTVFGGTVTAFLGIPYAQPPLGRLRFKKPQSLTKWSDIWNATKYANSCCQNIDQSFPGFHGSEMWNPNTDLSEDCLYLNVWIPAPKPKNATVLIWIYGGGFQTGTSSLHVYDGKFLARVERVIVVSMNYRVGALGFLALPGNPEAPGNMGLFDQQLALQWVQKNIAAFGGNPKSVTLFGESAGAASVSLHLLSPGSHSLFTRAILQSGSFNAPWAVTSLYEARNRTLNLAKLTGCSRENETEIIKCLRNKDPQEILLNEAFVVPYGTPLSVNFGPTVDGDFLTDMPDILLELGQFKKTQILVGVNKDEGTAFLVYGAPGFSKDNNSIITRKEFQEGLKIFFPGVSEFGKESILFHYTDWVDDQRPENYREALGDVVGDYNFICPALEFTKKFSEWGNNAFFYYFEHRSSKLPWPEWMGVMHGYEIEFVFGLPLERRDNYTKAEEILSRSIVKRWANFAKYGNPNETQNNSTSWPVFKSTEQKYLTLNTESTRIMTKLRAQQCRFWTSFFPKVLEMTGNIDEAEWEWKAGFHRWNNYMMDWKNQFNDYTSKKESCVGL
How it was run: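 Ellman-type assay: enzyme, DTNB and test compound (dissolved in EtOH) were mixed in sodium phosphate buffer pH 8.0 and incubated 15 min at 25 °C. Reactions were run in triplicate. % inhibition = (E–S)/E × 100, where E is enzyme activity without compound. IC50 was derived from inhibition across increasing compound concentrations.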

[4] = test system: Agrobacterium tumefaciens; test: Inhibition of Agrobacterium tumefaciens-induced tumor growth in potato tuber disk at 10 ppm after 21 days
[5] = test system: Agrobacterium tumefaciens; test: Inhibition of Agrobacterium tumefaciens-induced tumor growth in potato tuber disk at 1000 ppm after 21 days
[6] = test system: Agrobacterium tumefaciens; test: Inhibition of Agrobacterium tumefaciens-induced tumor growth in potato tuber disk at 100 ppm after 21 days
[7] = test system: Bordetella bronchiseptica; test: Antimicrobial activity against Bordetella bronchiseptica ATCC 4617 assessed as inhibition zone diameter after 24 hrs by agar well diffusion method; assay type: functional
How it was run: (§1)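 Agar well diffusion: broth culture of about 10⁶ CFU/ml mixed into nutrient agar at 45 °C and poured into plates. 8-mm wells received test sample at 1 mg/ml in DMSO. DMSO was the negative control and roxithromycin (1 mg/ml) the positive control. Triplicate plates were incubated 37 °C, 24 h. Complete-inhibition zone diameter (mm) was measured, with growth inhibition referenced to roxithromycin.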

[8] = test system: Escherichia coli; test: Antimicrobial activity against Escherichia coli ATCC 1522 assessed as inhibition zone diameter after 24 hrs by agar well diffusion method; assay type: functional; how it was run: as §1
[9] = test system: Micrococcus luteus; test: Antimicrobial activity against Micrococcus luteus assessed as inhibition zone diameter after 24 hrs by agar well diffusion method; assay type: functional; how it was run: as §1
[10] = test system: Klebsiella aerogenes; test: Antimicrobial activity against Enterobacter aerogenes ATCC 13048 assessed as inhibition zone diameter after 24 hrs by agar well diffusion method; assay type: functional; how it was run: as §1
[11] = test system: Salmonella enterica subsp. enterica; test: Antimicrobial activity against Salmonella setubal ATCC 19196 assessed as inhibition zone diameter after 24 hrs by agar well diffusion method; assay type: functional, Salmonella enterica subsp. enterica serovar Setubal; how it was run: as §1

SMILES | IC50 [1] | pIC50 [2] | pIC50 [3] | inhibition (INH) [4] | inhibition (INH) [5] | inhibition (INH) [6] | inhibition zone (IZ) [7] | inhibition zone (IZ) [8] | inhibition zone (IZ) [9] | inhibition zone (IZ) [10] | inhibition zone (IZ) [11]
COc1ccccc1/C=C/C(=O)c1cccc(O)c1 | 3.1 ppm |  |  |  |  |  |  |  |  |  | 
COc1ccc(/C=C/C(=O)c2cccc(O)c2)cc1OC | 5.8 ppm |  |  |  |  |  |  |  |  |  | 
Oc1cccc(C2=Nc3ccccc3SC(c3ccccc3)C2)c1 (centres undefined) | 5.41 ppm | 4.40 | 2.85 | 72.3% | 100% | 97.8% |  |  |  |  | 
COc1ccccc1C1CC(c2cccc(O)c2)=Nc2ccccc2S1 (centres undefined) | 7.06 ppm |  | 5.33 | 81.42% | 98.5% | 87.1% |  |  |  |  | 
COc1ccc(C2CC(c3cccc(O)c3)=Nc3ccccc3S2)cc1 (centres undefined) | 4.69 ppm |  |  | 57.4% | 100% | 78.7% |  |  |  |  | 
Oc1cccc(C2=Nc3ccccc3SC(c3ccc(Br)cc3)C2)c1 (centres undefined) | 61.5 ppm |  |  | 21.2% | 85.1% | 63.8% |  |  |  |  | 
COc1ccc(C2CC(c3cccc(O)c3)=Nc3ccccc3S2)cc1OC (centres undefined) | 8.23 ppm |  | 4.71 | 70.2% | 100% | 82.7% |  |  |  |  | 
Cc1ccc(C2CC(c3cccc(O)c3)=Nc3ccccc3S2)cc1 (centres undefined) | 30.7 ppm | 4.31 | 4.12 | 65.9% | 87.2% | 72.3% |  |  |  |  | 
Oc1cccc(C2=Nc3ccccc3SC(c3cccnc3)C2)c1 (centres undefined) | 926.2 ppm |  |  | 29.7% | 51% | 38.2% |  |  |  |  | 
Oc1cccc(C2=Nc3ccccc3SC(c3ccncc3)C2)c1 (centres undefined) | 6.1 ppm |  |  | 55.1% | 100% | 80% |  |  |  |  | 
Oc1cccc(C2=Nc3ccccc3SC(c3cccs3)C2)c1 (centres undefined) | 4.8 ppm | 5.23 | 5.40 | 87.2% | 100% | 100% |  |  |  |  | 
Oc1cccc(C2=Nc3ccccc3SC(c3ccc(Br)s3)C2)c1 (centres undefined) | 11.2 ppm |  |  | 80.3% | 92.8% | 91.4% |  |  |  |  | 
Oc1cccc(C2=Nc3ccccc3SC(c3ccc(Cl)cc3)C2)c1 (centres undefined) | 9 ppm | 4.73 | 4.10 | 51.93% | 74.4% | 68% |  |  |  |  | 
Oc1cccc(C2=Nc3ccccc3SC(c3ccc(F)cc3)C2)c1 (centres undefined) | 1232 ppm |  |  | 25.5% | 40.4% | 34% |  |  |  |  | 
CN(C)c1ccc(C2CC(c3cccc(O)c3)=Nc3ccccc3S2)cc1 (centres undefined) | 192.5 ppm |  | 4.46 | 38.2% | 100% | 44.6% | 9 mm | 11 mm | 10 mm | 11 mm | 9 mm
Oc1cccc(C2=Nc3ccccc3SC(c3cccc(O)c3)C2)c1 (centres undefined) | 179.3 ppm | 4.15 | 5.33 | 36.1% | 100% | 48.9% |  |  |  |  | 
Oc1cccc(C2=Nc3ccccc3SC(c3ccccc3Cl)C2)c1 (centres undefined) | 6.94 ppm |  |  | 74.4% | 95.7% | 93.6% |  |  |  |  | 
COc1cccc(C2CC(c3cccc(O)c3)=Nc3ccccc3S2)c1 (centres undefined) | 3.28 ppm |  |  | 67.142% | 100% | 84.2% |  |  |  |  | 
O=[N+]([O-])c1cccc(C2CC(c3cccc(O)c3)=Nc3ccccc3S2)c1 (centres undefined) | 26.2 ppm |  |  | 42.5% | 100% | 57.4% |  |  | 10 mm |  | 
Oc1cccc(C2=Nc3ccccc3SC(c3cccc(Cl)c3)C2)c1 (centres undefined) | 14.01 ppm |  | 4.53 | 68% | 93.6% | 80.8% |  |  | 11.5 mm |  | 
Oc1cccc(C2=Nc3ccccc3SC(c3ccccc3F)C2)c1 (centres undefined) | 295.5 ppm | 4.15 |  | 31.9% | 91.4% | 40.4% |  |  |  |  | 
Oc1ccc(C2CC(c3cccc(O)c3)=Nc3ccccc3S2)cc1 (centres undefined) | 237.9 ppm |  |  | 27.6% | 100% | 48.9% |  |  |  |  | 
COc1cc(C2CC(c3cccc(O)c3)=Nc3ccccc3S2)ccc1O (centres undefined) | 247.3 ppm |  |  | 36.1% | 95.7% | 40.4% | 10 mm | 9.5 mm | 10 mm | 11 mm | 10 mm
CC[C@H]1OC(=O)[C@H](C)[C@@H](O[C@H]2C[C@@](C)(OC)[C@@H](O)[C@H](C)O2)[C@H](C)[C@@H](O[C@@H]2O[C@H](C)C[C@H](N(C)C)[C@H]2O)[C@](C)(O)C[C@@H](C)/C(=N\OCOCCOC)[C@H](C)[C@@H](O)[C@]1(C)O [ROXITHROMYCIN] |  |  |  |  |  |  | 13 mm | 14 mm | 15 mm | 12 mm | 12 mm
CC[C@]1(O)C[C@H]2CN(CCc3c([nH]c4ccccc34)[C@@](C(=O)OC)(c3cc4c(cc3OC)N(C=O)[C@H]3[C@@](O)(C(=O)OC)[C@H](OC(C)=O)[C@]5(CC)C=CCN6CC[C@]43[C@@H]65)C2)C1 [VINCRISTINE] | 0.003 ppm |  |  |  |  |  |  |  |  |  | 
